Results reported in ChEMBL document CHEMBL1142540, “Novel piperidinylpyrimidine derivatives as inhibitors of HIV-1 LTR activation” (Bioorg Med Chem, 2008).

Columns and labels:
[1] = Inhibition of HIV1 LTR-driven CAT gene expression in PMA-stimulated human JURKAT cells; assay type: cell-based; conditions: Human immunodeficiency virus 1, Jurkat
Outline: (§1)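 Jurkat cells electroporated (140 V) with HIV-1 LTR-CAT plasmid p469 using DEAE-dextran and cultured 20 h. Cells then stimulated with PMA 10 ng/ml in presence of compound for 24 h at 37 °C, lysed by freeze-thaw.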

Jurkat [2] = experiment: Cytotoxicity against human JURKAT cells; assay type: cell-based
Outline: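 Cell number of treated Jurkat cells counted by Coulter counter to assess inhibition of proliferation.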

PBMC = experiment: Inhibition of LPS-stimulated TNFalpha production in human PBMC; assay type: functional, cell-based
Outline: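 Human PBMC from healthy donors isolated by Ficoll-Paque, seeded at 1×10^5 cells/well in RPMI 1640 with 10% heat-inactivated FBS and L-glutamine. Stimulated with LPS 0.1 ug/ml final, compound added at the same time (DMSO below 0.1%), 20 h; supernatants collected for TNF-α.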

Jurkat [3] = experiment: Inhibition of HIV1 LTR-driven CAT gene expression in PMA-stimulated human JURKAT cells at 5 uM; assay type: cell-based; conditions: Human immunodeficiency virus 1; outline: as §1
[4] = test system: Peritoneal macrophage cell; experiment: Inhibition of LPS-stimulated TNFalpha production in BALB/c mouse peritoneal macrophages by ELISA; assay type: functional, cell-based
Outline: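 Thioglycolate-elicited peritoneal macrophages from 5-week-old female BALB/c mice, adherent cells at 2×10^5/well in MEM with 10% FBS. LPS 10 ug/ml final, added together with compound (DMSO below 0.1%), 20 h. Supernatant TNF-α measured by sandwich ELISA against recombinant mouse TNF-α standard curve, absorbance at 450 nm.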

[5] = Inhibition of HIV1 LTR-driven CAT gene expression in Tat-stimulated human JURKAT cells; assay type: cell-based; conditions: Human immunodeficiency virus 1, Jurkat
Outline: (§2)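 Jurkat cells co-electroporated (140 V) with LTR-CAT p469 plus pSV-Tat using DEAE-dextran, cultured 20 h, then treated with compound alone (no PMA) for 24 h at 37 °C.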

Jurkat [6] = experiment: Inhibition of HIV1 LTR-driven CAT gene expression in Tat-stimulated human JURKAT cells at 1 uM; assay type: cell-based; conditions: Human immunodeficiency virus 1; outline: as §2
[7] = Inhibition of Tat-induced HIV1 LTR transactivation in human HeLa cells assessed as CAT expression after 2 days; assay type: cell-based; conditions: Human immunodeficiency virus 1, HeLa, 48 h
[8] = Inhibition of HIV1 LTR-driven CAT gene expression in PMA-stimulated HEK293-27-2 cells assessed as […]; conditions: Human immunodeficiency virus 1
[9] = Inhibition of Tat-induced HIV1 LTR transactivation; design: species or system Human immunodeficiency virus 1
Outline: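 Jurkat cells electroporated at 140 V with HIV-1 LTR-CAT plasmid p469 (1 µg) plus pSV-Tat (0.5 µg) and DEAE-dextran, then cultured 20 h at 37 °C. Cells were exposed to compound without PMA for 24 h and lysed. Reported as % inhibition at 5 µM or IC50, single determination.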

SMILES	IC50 [1] [nM]	Activity (Jurkat [2])	inhibition (Jurkat [3]) [%]	other results
COc1ccc(-c2cc(C3CCN(C(=O)c4ccc5c(c4)OCO5)CC3)nc(N)n2)cc1	1900	Non-toxic		
COc1ccc(Cc2cc(C3CCN(C(=O)c4ccc5c(c4)OCO5)CC3)nc(N)n2)cc1OC	600	Non-toxic		IC50 (PBMC): 3200 nM
COc1ccc(Cc2cc(C3CCN(C(=O)c4ccc([N+](=O)[O-])cc4)CC3)nc(N)n2)cc1	> 5000	Non-toxic	23	IC50 [4]: 700 nM
COc1ccc(Cc2cc(C3CCN(C(=O)c4ccccc4)CC3)nc(N)n2)cc1	> 5000	Non-toxic	19	
COc1ccc(Cc2cc(C3CCN(C(=O)c4ccc(Cl)c(Cl)c4)CC3)nc(N)n2)cc1	> 5000	Non-toxic	17	IC50 [4]: 700 nM
CS(=O)(=O)c1ccc(Cc2cc(C3CCN(C(=O)c4ccc5c(c4)OCO5)CC3)nc(N)n2)cc1	> 5000	Non-toxic	37	
COc1ccc(Cc2cc(C3CCN(C(=O)c4ccc5ccoc5c4)CC3)nc(N)n2)cc1	> 5000	Non-toxic	2	
Nc1nc(Cc2ccccc2)cc(C2CCN(C(=O)c3ccc4c(c3)OCO4)CC2)n1	800	Non-toxic		IC50 (PBMC): 3200 nM
Nc1nc(Cc2ccc(OCc3ccccc3)cc2)cc(C2CCN(C(=O)c3ccc4c(c3)OCO4)CC2)n1	1200	Non-toxic		IC50 [5]: 2100 nM
CSc1ccc(Cc2cc(C3CCN(C(=O)c4ccc5c(c4)OCO5)CC3)nc(N)n2)cc1	200	Non-toxic		IC50 [5]: < 1000 nM; inhibition (Jurkat [6]): 57%
COc1ccc(Cc2cc(C3CCN(C(=O)c4ccc5c(c4)CCO5)CC3)nc(N)n2)cc1	> 5000	Non-toxic	-8	
COc1ccc(Cc2cc(C3CCN(C(=O)c4ccc5c(c4)OCO5)CC3)on2)cc1	> 5000	Non-toxic	35	
COc1ccc(Cc2cc(C3CCN(C(=O)c4ccc5nsnc5c4)CC3)nc(N)n2)cc1	> 5000	Non-toxic	4	
Nc1nc(C2CCN(C(=O)c3ccc4c(c3)OCO4)CC2)c2ccccc2n1	2600	Non-toxic		
COc1ccc(Cc2cc(C3CCN(C(=O)Cc4ccc(OC)c(OC)c4)CC3)nc(N)n2)cc1	> 5000	Non-toxic	7	
C[S+]([O-])c1ccc(Cc2cc(C3CCN(C(=O)c4ccc5c(c4)OCO5)CC3)nc(N)n2)cc1 (configuration not stated)	> 5000	Non-toxic	27	
COc1ccc(Cc2cc(C3CCN(C(=O)c4ccc5c(c4)OCO5)CC3)ncn2)cc1	500	Non-toxic		
Nc1nc(Cc2ccc3c(c2)OCO3)cc(C2CCN(C(=O)c3ccc4c(c3)OCO4)CC2)n1	700	Non-toxic		IC50 (PBMC): 3300 nM
COc1cc(Cc2cc(C3CCN(C(=O)c4ccc5c(c4)OCO5)CC3)nc(N)n2)cc(OC)c1	300	Non-toxic		IC50 [5]: < 1000 nM; inhibition (Jurkat [6]): 56%; IC50 (PBMC): 3300 nM
COc1ccc(Cc2cc(C3CCN(C(=O)c4ccc(OC)cc4)CC3)nc(N)n2)cc1	> 5000	Non-toxic	-5	IC50 [4]: 500 nM
COc1ccc(Cc2cc(C3CCN(Cc4ccc5c(c4)OCO5)CC3)nc(N)n2)cc1	> 5000	Non-toxic	-2	
Nc1nc(CCc2ccccc2)cc(C2CCN(C(=O)c3ccc4c(c3)OCO4)CC2)n1	2100	Non-toxic		
COc1ccc(Cc2cc(C3CCN(C(=O)c4ccc5c(c4)OCO5)CC3)nc(Cl)n2)cc1	700	Non-toxic		
CCCCCCCC(=O)N1CCC(c2cc(Cc3ccc(OC)cc3)nc(N)n2)CC1	> 5000	Non-toxic	19	
Nc1nc(Cc2ccc(Cl)cc2)cc(C2CCN(C(=O)c3ccc4c(c3)OCO4)CC2)n1	1300	Non-toxic		IC50 [5]: 7100 nM; IC50 (PBMC): 13000 nM
C[S+]([O-])c1ccc(-c2nc(-c3ccc(F)cc3)c(-c3ccncc3)[nH]2)cc1 (configuration not stated) [SB-203580]				IC50 [7]: 100 nM

SMILES	IC50 [1] [nM]	Activity (Jurkat [2])	inhibition (Jurkat [3]) [%]	other results
COc1ccc(Cc2cc(C3CCN(C(=O)c4ccc5occc5c4)CC3)nc(N)n2)cc1	> 5000	Non-toxic	4	
Nc1nc(-c2ccc(Cl)cc2)cc(C2CCN(C(=O)c3ccc4c(c3)OCO4)CC2)n1	> 5000	Non-toxic	42	
COc1ccc(Cc2cc(C3CCN(C(=O)c4ccc5ocnc5c4)CC3)nc(N)n2)cc1	> 5000	Non-toxic	-7	
COc1ccc(Cc2cc(C3CCN(C(C)=O)CC3)nc(N)n2)cc1	> 5000	Non-toxic	0	
COc1ccc(Cc2cc(C3CCN(C(=O)c4ccc5c(c4)OCCO5)CC3)nc(N)n2)cc1	> 5000	Non-toxic	7	
COc1ccc(Cc2cc(C3CCN(C(=O)c4ccc5c(c4)OCO5)CC3)nc(=O)[nH]2)cc1	> 5000	Non-toxic		
COc1cccc(Cc2cc(C3CCN(C(=O)c4ccc5c(c4)OCO5)CC3)nc(N)n2)c1	300	Non-toxic		IC50 (PBMC): 2700 nM
COc1ccc(Cc2cc(C3CCN(C(=O)c4ccc(Cl)cc4)CC3)nc(N)n2)cc1	> 5000	Non-toxic	21	IC50 [4]: 600 nM
COc1ccc(Cc2cc(C3CCN(C(=O)c4ccc5ncoc5c4)CC3)nc(N)n2)cc1	> 5000	Non-toxic	-8	
COc1ccc(Cc2cc(C3CCN(C(=O)c4cccc5c4OCO5)CC3)nc(N)n2)cc1	> 5000	Non-toxic	13	
COc1ccc(Cc2cc(C3CCN(C(=O)c4ccc5c(c4)OCO5)CC3)nc(N)n2)cc1	600	Non-toxic	86	IC50 [4]: 600 nM; IC50 [5]: 4000 nM; IC50 (PBMC): 1900 nM
COc1ccc(Cc2cc(C3CCN(C(=O)Cc4ccc5c(c4)OCO5)CC3)nc(N)n2)cc1	> 5000	Non-toxic	16	
Nc1nc(Cc2ccc(Br)cc2)cc(C2CCN(C(=O)c3ccc4c(c3)OCO4)CC2)n1	700	Non-toxic		
COc1ccc(-c2c(C)nc(N)nc2C2CCN(C(=O)c3ccc4c(c3)OCO4)CC2)cc1	> 5000	Non-toxic	31	
Cn1cc(C(=O)O)c(=O)c2cc(F)c(N3CC=C(c4ccccc4)CC3)c(C(F)(F)F)c21 [FLUOROQUINOLINE K37]				IC50 [7]: < 160 nM
COc1ccc(Cc2cc(C3CCN(C(=O)c4ccc5c(c4)OCO5)CC3)n[nH]2)cc1	> 5000	Non-toxic	35	
Nc1nc(-c2ccccc2)cc(C2CCN(C(=O)c3ccc4c(c3)OCO4)CC2)n1	> 5000	Non-toxic	47	
CC(=O)CCCCn1c(=O)c2c(ncn2C)n(C)c1=O [PENTOXIFYLLINE]				IC50 [8]: 500000 nM
Nc1nc(Cc2ccc(O)cc2)cc(C2CCN(C(=O)c3ccc4c(c3)OCO4)CC2)n1	> 5000	Non-toxic	36	
COc1ccc(Cc2cc(C3CCN(C(=O)c4ccc5c(c4)OCO5)CC3)no2)cc1	> 5000	Non-toxic	36	
COc1ccc(Cc2cc(C3CCN(C(=O)c4ccc(OC)c(OC)c4)CC3)nc(N)n2)cc1	> 5000	Non-toxic	14	IC50 [4]: 900 nM
COc1ccc(Cc2cc(C3CCN(C(=O)c4ccc5[nH]ccc5c4)CC3)nc(N)n2)cc1	> 5000	Non-toxic	1	
COc1ccc(OC)c(Cc2cc(C3CCN(C(=O)c4ccc5c(c4)OCO5)CC3)nc(N)n2)c1	200	Non-toxic		IC50 [5]: < 1000 nM; inhibition (Jurkat [6]): 58%; IC50 (PBMC): 7700 nM
Cc1cc(C2CCN(C(=O)c3ccc4c(c3)OCO4)CC2)nc(N)n1	> 5000	Non-toxic	10	
O=C1CN=C(c2ccc[nH]2)c2cc(Cl)ccc2N1				IC50 [9]: 100 nM
